Reference: ChEMBL document CHEMBL3414471 (J Med Chem, 2015)
Active and inactive are the calls of the source. The rule behind the calls is not given here.

How the values were obtained:
[1] = Bioavailability in mouse; type: ADME, organism-based; conditions: in vivo
[2] = molecular target: Alpha-2B adrenergic receptor (Homo sapiens, UniProt P18089); assay: Binding affinity to adrenergic alpha-2B receptor (unknown origin)
Homo sapiens = species: Homo sapiens; assay: Selectivity ratio of EC50 for human 5-HT2A receptor to EC50 for human 5HT2C receptor
hERG (KCNH2) [3] = molecular target: T1, hERG (KCNH2) (Homo sapiens, UniProt Q12809); assay: Inhibition of human ERG channel expressed in CHO cells at 3.3 uM by patch clamp method; type: cell-based; conditions: CHO cells expressing human ERG channel
Outline: (§1)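 hERG current recorded in CHO cells by automated patch clamp; percent inhibition at 0.37, 1.1, 3.3, 10 and 30 µM.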

[4] = molecular target: 5-hydroxytryptamine receptor 1A (Homo sapiens, UniProt P08908); assay: Binding affinity to 5HT1A receptor (unknown origin)
[5] = molecular target: 5-hydroxytryptamine receptor 2B (Homo sapiens, UniProt P41595); assay: Agonist activity at human 5-HT2B receptor expressed in HEK293 cells assessed as calcium flux at 10 uM by FLIPR assay; type: functional, cell-based
Outline: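 Flp-In-293 cells stably expressing human 5-HT2A, 5-HT2B or 5-HT2C-INI, grown in DMEM with 10% dialyzed FBS, then plated for 24 h in 1% dialyzed FBS. Cells were loaded 1 h at 37 °C with calcium dye in Hepes-buffered HBSS, pH 7.40, containing 2.5 mM probenecid. FLIPR read 10 s baseline, then 120 s after drug addition.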

[6] = molecular target: 5-hydroxytryptamine receptor 7 (Homo sapiens, UniProt P34969); assay: Binding affinity to 5HT7 receptor (unknown origin)
hERG (KCNH2) [7] = molecular target: T1, hERG (KCNH2); assay: (§2) Inhibition of human ERG channel expressed in CHO cells at […] by patch clamp method; type: cell-based; conditions: CHO cells expressing human ERG channel
CYP2D6 = CYP2D6 (Homo sapiens, UniProt P10635); assay: Inhibition of human CYP2D6 using dextromethorphan as substrate at 10 uM; type: ADME; conditions: probe dextromethorphan
[8] = molecular target: Alpha-2C adrenergic receptor (Homo sapiens, UniProt P18825); assay: Binding affinity to adrenergic alpha-2C receptor (unknown origin)
CYP3A4 = CYP3A4 (Homo sapiens, UniProt P08684); assay: Inhibition of human CYP3A4 using midazolam as substrate at 10 uM; type: ADME; conditions: probe midazolam
Outline: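 Human liver microsomes with test compound at 10 µM; percent inhibition determined using bupropion (2B6), dextromethorphan (2D6) or midazolam (3A/3A4) as probe substrates.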

[9] = molecular target: T2, 5-hydroxytryptamine receptor 2C (Homo sapiens, UniProt P28335); assay: Agonist activity at human 5-HT2C receptor expressed in HEK293 cells assessed as calcium flux by FLIPR assay; type: functional, cell-based
T2 sequence (P28335 whole entry): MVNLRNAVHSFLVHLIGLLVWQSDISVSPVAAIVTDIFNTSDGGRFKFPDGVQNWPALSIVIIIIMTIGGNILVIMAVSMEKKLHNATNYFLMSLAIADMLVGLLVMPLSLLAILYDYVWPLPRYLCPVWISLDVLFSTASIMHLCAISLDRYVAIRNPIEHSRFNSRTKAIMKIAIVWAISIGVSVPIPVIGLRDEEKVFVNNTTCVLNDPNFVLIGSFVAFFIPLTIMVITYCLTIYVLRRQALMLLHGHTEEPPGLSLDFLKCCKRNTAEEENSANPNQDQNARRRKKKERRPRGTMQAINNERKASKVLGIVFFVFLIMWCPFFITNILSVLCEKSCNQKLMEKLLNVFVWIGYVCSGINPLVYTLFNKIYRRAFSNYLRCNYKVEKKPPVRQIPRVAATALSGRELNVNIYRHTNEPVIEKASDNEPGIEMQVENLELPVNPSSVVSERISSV

[10] = molecular target: Voltage-gated inwardly rectifying potassium channel KCNH2 (Homo sapiens, UniProt Q12809); assay: Inhibition of human ERG channel expressed in CHO cells by patch clamp method; type: cell-based; conditions: human, cho
hERG (KCNH2) [11] = molecular target: T1, hERG (KCNH2); assay: Inhibition of human ERG channel expressed in CHO cells at 10 uM by patch clamp method; type: cell-based; conditions: CHO cells expressing human ERG channel; outline: as §1
CYP2C19 = CYP2C19 (Homo sapiens, UniProt P33261); assay: Inhibition of human CYP2C19 using omeprazole as substrate at 10 uM; type: ADME; conditions: probe omeprazole
[12] = molecular target: T3, 5-hydroxytryptamine receptor 2A (Homo sapiens, UniProt P28223); assay: Agonist activity at human 5-HT2A receptor expressed in HEK293 cells assessed as calcium flux by FLIPR assay; type: functional, cell-based
[13] = molecular target: 5-hydroxytryptamine receptor 6 (Homo sapiens, UniProt P50406); assay: Binding affinity to 5HT6 receptor (unknown origin)
CYP2C9 = CYP2C9 (Homo sapiens, UniProt P11712); assay: Inhibition of human CYP2C9 using diclofenac as substrate at 10 uM; type: ADME; conditions: probe diclofenac
hERG (KCNH2) [14] = molecular target: T1, hERG (KCNH2); assay: as §2; type: cell-based; conditions: CHO cells expressing human ERG channel; remark: listed apart in the source
[15] = molecular target: T4, 5-hydroxytryptamine receptor 2C (Homo sapiens) (UniProt P28335); assay: Agonist activity at human 5-HT2C receptor expressed in HEK293 cells assessed as calcium flux by FLIPR assay relative to 5-HT; type: functional, cell-based
T4 sequence (whole entry): T2 sequence (P28335 whole entry)
Outline: (§3)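 Flp-In-293 cells stably expressing human 5-HT2A, 5-HT2B or 5-HT2C-INI; grown 24–48 h in DMEM/10% dialyzed FBS, plated on poly-L-Lys at 12000 cells/well in 1% dialyzed FBS for 24 h. Loaded 1 h at 37 °C with calcium dye in HBSS, 20 mM Hepes pH 7.40, 2.5 mM probenecid.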

[16] = molecular target: T3, 5-hydroxytryptamine receptor 2A; assay: Agonist activity at human 5-HT2A receptor expressed in HEK293 cells assessed as calcium flux by FLIPR assay relative to 5-HT; type: functional, cell-based; outline: as §3
D(3) dopamine receptor = D(3) dopamine receptor (Homo sapiens, UniProt P35462); assay: Binding affinity to dopamine D3 receptor (unknown origin)
[17] = molecular target: Alpha-2A adrenergic receptor (Homo sapiens, UniProt P08913); assay: Binding affinity to adrenergic alpha-2A receptor (unknown origin)
hERG (KCNH2) [18] = molecular target: T1, hERG (KCNH2); assay: Inhibition of human ERG channel expressed in CHO cells at 30 uM by patch clamp method; type: cell-based; conditions: CHO cells expressing human ERG channel; outline: as §1
Mus musculus = assay: Antipsychotic activity in C57BL/6J mouse assessed as reduction of amphetamine-induced locomotor activity administered ip 15 mins prior to amphetamine challenge measured for 105 mins by open field test relative to vehicle-treated control; type: functional, organism-based
CYP2B6 = molecular target: T5, CYP2B6 (Homo sapiens, UniProt P20813); assay: Inhibition of human CYP2B6 using bupropion as substrate at 10 uM; type: ADME; conditions: probe bupropion
T5 sequence (P20813 whole entry): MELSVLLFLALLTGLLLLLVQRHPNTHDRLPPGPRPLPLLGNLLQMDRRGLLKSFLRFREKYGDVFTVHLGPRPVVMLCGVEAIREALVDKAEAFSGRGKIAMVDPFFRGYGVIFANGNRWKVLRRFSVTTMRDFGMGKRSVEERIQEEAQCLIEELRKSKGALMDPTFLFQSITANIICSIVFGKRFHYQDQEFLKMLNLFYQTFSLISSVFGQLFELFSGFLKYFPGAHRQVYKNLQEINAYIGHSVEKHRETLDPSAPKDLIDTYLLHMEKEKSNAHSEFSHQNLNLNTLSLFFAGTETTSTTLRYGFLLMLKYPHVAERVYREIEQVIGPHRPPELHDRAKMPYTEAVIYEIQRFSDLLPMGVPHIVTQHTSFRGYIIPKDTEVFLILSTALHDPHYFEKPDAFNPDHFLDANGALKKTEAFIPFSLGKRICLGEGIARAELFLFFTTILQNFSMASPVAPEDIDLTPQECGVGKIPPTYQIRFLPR

T1 sequence (Q12809 whole entry): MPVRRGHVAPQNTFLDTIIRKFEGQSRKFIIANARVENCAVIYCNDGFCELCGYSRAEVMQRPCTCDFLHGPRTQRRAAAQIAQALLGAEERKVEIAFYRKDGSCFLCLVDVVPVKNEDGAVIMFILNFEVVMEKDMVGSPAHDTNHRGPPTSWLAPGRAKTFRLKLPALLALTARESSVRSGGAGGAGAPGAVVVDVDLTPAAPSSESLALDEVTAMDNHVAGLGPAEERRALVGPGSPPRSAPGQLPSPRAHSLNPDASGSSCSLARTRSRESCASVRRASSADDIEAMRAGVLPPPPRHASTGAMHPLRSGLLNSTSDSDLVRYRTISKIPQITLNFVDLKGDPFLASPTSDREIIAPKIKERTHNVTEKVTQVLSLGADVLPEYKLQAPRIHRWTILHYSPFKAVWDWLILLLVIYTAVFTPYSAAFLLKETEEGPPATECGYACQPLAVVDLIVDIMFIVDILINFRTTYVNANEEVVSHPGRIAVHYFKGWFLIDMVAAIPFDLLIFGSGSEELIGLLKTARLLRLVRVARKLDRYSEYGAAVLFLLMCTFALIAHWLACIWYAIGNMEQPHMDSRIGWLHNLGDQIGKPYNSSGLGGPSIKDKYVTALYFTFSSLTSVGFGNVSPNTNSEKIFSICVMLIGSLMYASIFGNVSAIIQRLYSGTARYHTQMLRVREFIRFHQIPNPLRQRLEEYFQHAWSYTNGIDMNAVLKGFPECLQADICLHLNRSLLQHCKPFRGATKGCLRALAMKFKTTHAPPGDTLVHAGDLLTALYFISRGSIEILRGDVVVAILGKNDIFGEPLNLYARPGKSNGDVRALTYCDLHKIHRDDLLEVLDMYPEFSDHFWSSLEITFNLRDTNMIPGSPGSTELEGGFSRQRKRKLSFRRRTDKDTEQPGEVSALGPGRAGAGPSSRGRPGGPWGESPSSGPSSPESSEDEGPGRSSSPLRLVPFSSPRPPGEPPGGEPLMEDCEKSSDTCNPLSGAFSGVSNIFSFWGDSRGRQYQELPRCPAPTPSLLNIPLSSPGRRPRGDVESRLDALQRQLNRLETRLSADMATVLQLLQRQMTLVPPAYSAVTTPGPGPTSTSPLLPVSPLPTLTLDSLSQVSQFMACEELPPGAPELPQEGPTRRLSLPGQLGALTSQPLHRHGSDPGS
T3 sequence (P28223 whole entry): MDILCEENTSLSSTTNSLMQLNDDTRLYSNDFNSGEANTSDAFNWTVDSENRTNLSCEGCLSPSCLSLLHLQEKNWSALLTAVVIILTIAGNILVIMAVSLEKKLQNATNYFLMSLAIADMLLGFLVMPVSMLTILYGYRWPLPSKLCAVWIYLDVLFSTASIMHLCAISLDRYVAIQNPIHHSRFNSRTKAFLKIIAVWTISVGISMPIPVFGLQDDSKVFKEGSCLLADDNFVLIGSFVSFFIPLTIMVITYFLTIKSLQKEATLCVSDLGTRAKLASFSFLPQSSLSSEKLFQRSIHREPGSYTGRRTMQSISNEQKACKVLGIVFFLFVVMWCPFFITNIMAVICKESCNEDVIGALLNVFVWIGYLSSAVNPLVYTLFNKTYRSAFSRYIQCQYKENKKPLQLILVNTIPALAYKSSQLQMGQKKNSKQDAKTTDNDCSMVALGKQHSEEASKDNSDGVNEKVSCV
Alpha-2B adrenergic receptor, sequence (P18089 whole entry): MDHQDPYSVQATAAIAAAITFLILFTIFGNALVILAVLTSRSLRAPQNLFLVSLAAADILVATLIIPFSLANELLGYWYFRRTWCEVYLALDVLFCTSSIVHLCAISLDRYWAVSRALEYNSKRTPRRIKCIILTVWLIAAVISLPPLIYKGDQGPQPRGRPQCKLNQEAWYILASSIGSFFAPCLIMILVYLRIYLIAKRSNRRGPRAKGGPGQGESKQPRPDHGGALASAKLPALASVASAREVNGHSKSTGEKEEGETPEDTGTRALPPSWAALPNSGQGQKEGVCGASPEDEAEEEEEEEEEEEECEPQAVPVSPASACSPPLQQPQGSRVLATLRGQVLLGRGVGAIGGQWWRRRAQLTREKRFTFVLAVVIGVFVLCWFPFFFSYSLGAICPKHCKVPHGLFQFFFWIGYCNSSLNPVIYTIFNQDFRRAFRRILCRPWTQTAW
CYP2C19, sequence (P33261 whole entry): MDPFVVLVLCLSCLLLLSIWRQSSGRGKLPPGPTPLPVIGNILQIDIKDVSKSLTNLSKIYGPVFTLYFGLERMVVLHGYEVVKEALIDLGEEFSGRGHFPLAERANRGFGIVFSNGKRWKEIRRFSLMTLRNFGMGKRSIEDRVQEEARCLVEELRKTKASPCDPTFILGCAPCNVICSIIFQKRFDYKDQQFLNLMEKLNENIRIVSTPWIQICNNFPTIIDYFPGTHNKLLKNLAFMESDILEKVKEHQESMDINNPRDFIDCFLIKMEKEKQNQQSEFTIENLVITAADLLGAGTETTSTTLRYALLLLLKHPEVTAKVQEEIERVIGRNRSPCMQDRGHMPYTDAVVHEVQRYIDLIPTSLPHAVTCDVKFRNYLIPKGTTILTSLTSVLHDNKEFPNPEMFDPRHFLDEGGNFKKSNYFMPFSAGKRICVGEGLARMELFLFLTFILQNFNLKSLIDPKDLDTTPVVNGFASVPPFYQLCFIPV
D(3) dopamine receptor, sequence (P35462 whole entry): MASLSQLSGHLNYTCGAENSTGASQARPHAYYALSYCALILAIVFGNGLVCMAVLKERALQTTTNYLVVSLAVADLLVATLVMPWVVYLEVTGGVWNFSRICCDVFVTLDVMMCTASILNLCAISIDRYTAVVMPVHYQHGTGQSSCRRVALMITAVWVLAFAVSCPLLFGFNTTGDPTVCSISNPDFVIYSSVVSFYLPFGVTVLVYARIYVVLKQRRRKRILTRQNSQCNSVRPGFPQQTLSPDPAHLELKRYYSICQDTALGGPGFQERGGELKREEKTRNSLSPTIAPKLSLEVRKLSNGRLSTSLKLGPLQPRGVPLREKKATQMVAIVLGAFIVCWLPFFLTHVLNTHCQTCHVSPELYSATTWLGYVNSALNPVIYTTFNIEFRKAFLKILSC
5-hydroxytryptamine receptor 6, sequence (P50406 whole entry): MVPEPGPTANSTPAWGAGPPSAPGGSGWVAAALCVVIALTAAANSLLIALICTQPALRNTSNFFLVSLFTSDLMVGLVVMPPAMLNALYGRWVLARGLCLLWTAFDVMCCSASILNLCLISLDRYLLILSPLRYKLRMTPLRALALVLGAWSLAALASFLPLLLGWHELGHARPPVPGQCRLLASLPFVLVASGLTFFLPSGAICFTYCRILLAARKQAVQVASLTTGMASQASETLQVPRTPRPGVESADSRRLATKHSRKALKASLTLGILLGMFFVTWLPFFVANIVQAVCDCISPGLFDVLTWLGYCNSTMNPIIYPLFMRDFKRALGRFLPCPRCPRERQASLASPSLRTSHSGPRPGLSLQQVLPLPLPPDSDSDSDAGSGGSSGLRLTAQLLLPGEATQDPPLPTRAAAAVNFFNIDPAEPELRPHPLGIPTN
5-hydroxytryptamine receptor 2B, sequence (P41595 whole entry): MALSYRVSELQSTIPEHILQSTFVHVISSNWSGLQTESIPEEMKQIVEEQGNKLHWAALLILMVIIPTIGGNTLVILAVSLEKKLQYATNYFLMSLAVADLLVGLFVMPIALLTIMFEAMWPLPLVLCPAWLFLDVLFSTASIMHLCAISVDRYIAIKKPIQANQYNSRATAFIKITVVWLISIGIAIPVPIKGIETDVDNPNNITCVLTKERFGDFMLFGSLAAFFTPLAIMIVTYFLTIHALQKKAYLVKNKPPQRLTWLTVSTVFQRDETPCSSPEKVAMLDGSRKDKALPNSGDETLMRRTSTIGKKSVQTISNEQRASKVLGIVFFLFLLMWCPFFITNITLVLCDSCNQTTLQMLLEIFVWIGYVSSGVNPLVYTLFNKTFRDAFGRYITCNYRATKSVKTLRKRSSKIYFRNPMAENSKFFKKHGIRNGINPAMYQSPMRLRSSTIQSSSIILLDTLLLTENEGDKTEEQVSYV
Alpha-2A adrenergic receptor, sequence (P08913 whole entry): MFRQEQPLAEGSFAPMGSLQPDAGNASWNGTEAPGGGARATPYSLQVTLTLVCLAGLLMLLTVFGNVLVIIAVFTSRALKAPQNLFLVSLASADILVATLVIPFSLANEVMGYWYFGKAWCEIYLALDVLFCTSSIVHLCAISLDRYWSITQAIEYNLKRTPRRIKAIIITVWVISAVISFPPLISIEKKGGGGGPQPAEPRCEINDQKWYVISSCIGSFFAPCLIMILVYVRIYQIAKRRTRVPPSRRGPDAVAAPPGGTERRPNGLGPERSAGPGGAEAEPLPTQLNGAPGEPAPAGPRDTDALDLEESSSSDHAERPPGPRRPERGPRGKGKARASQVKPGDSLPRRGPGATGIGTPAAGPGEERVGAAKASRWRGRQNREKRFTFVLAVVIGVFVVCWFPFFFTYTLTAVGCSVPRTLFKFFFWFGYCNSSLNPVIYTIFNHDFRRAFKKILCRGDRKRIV
CYP2D6, sequence (P10635 whole entry): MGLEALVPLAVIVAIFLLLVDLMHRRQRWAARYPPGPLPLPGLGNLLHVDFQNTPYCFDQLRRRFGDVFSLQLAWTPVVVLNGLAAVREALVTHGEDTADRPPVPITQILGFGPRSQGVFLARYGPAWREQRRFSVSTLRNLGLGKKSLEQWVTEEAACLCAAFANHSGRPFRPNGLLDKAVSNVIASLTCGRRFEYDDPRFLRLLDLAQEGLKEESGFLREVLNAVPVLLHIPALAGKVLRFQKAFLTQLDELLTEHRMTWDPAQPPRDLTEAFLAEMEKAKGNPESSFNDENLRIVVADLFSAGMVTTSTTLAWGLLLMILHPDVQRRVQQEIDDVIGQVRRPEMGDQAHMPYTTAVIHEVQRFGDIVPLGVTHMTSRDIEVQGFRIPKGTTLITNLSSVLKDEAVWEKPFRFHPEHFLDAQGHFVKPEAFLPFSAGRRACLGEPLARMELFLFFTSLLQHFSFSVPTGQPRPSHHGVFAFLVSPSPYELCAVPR

For `NC[C@H]1C[C@@H]1c1cc(O)ccc1OCC1CC1`, which bioavailability [1] is on record?
Its bioavailability is 3.2%.

For `C=CCOc1ccc(F)cc1[C@H]1C[C@@H]1CN.Cl`, which Ki [2] is on record?
Its Ki is under 1000 nM.

What about the Ratio EC50 (Homo sapiens) of the same compound?
Its Ratio EC50 is 89.

And the inhibition at 3.3 µM (hERG (KCNH2) [3])?
Its inhibition at 3.3 µM is 18%.

And the Ki [4]?
The Ki was under 1000 nM.

What about the Activity [5] of the same compound?
Its Activity is “inactive”.

What about the Ki [6] of the same compound?
The Ki was under 1000 nM.

And the inhibition at […] (hERG (KCNH2) [7])?
Its inhibition at […] is 6.4%.

And the inhibition at 10 µM (CYP2D6)?
Its inhibition at 10 µM is 43%.

What about the Ki [8] of the same compound?
Its Ki is under 1000 nM.

What about the inhibition at 10 µM (CYP3A4) of the same compound?
The inhibition at 10 µM was 15%.

What about the EC50 [9] of the same compound?
The EC50 was 4.2 nM.

And the “inhibition (INH)” value [10]?
Its value is “Dose-dependent effect”.

And the inhibition at 10 µM (hERG (KCNH2) [11])?
Its inhibition at 10 µM is 29%.

And the inhibition at 10 µM (CYP2C19)?
The inhibition at 10 µM was 22%.

And the EC50 [12]?
The EC50 was 374 nM.

What about the Ki [13] of the same compound?
The Ki was under 1000 nM.

And the inhibition at 10 µM (CYP2C9)?
The inhibition at 10 µM was 35%.

What about the inhibition at […] (hERG (KCNH2) [14]) of the same compound?
The inhibition at […] was 8.7%.

What about the Emax [15] of the same compound?
Its Emax is 87%.

What about the Emax [16] of the same compound?
The Emax was 56%.

What about the Ki (D(3) dopamine receptor) of the same compound?
Its Ki is under 1000 nM.

And the Ki [17]?
The Ki was under 1000 nM.

What about the inhibition at 30 µM (hERG (KCNH2) [18]) of the same compound?
The inhibition at 30 µM was 45%.

And the Activity (Mus musculus)?
Its Activity is “Dose-dependent effect”.

What about the inhibition at 10 µM (CYP2B6) of the same compound?
The inhibition at 10 µM was 80%.
